Key:
Vero cells = assay: MTT cytotoxicity assay, Vero; assay type: cell-based; details: 72 h incubation, mean ± SD of three independent experiments
In short: (§1)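 Cells kept in DMEM with 10% FBS and 1% penicillin-streptomycin at 37 °C, 5% CO2. Seeding: A549 5 × 10^3, HeLa 1 × 10^3, Vero 2 × 10^3 cells/well. After 16−18 h, medium replaced with graded compound concentrations for 72 h. MTT 0.5 mg/mL for 3 h; formazan dissolved in DMSO; A570 (reference 630 nm). IC50 by nonlinear regression; doxorubicin positive control.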

[1] = system: human cervical carcinoma cells (HeLa); assay: MTT cytotoxicity assay, HeLa; assay type: cell-based; details: 72 h incubation, mean ± SD of three independent experiments
In short: as §1

[2] = system: nonsmall cell lung cancer cells (A549); assay: MTT cytotoxicity assay, A549; assay type: cell-based; details: for IC50 A549: MTT assay, 72 h incubation, mean ± SD of three independent experiments; for IC50: Homo sapiens, A549, 72 h, read-out: IC50 A549
In short: as §1

[3] = system: HCT 116 colorectal cancer cells; details: cited from earlier work
[4] = system: NCI-H187 cancer cell line; details: previously reported; cited from earlier work
HeLa cells = assay: Apoptosis analysis; assay type: cell-based, human; details: both tested concentrations, Figure 4C,D
A549 cells = assay: Apoptosis analysis; assay type: cell-based; details: compared to untreated, Figure 4A,B

| SMILES | IC50 HeLa [1] | IC50 A549 [2] | IC50 [2] [µM] | further results |
| --- | --- | --- | --- | --- |
| O=C1C[C@@H](c2ccccc2)Oc2cc(O)c(Cc3ccccc3O)c(O)c21 [Compound 5, isochamanetin] | inactive | inactive | – | IC50 Vero (Vero cells): inactive |
| O=C1C[C@@H](c2ccccc2)Oc2cc(O)cc(O)c21 [Compound 4, pinocembrin] | – | inactive | – | cytotoxic activity (in words) [3]: exhibit cytotoxic activity; IC50 NCI-H187 [4]: inactive; apoptosis induction (in words) (HeLa cells): increased apoptotic cells in a dose-dependent manner |
| O=C1C[C@@H](c2ccccc2)Oc2c(Cc3ccccc3O)c(O)c(Cc3ccccc3O)c(O)c21 [Compound 7, dichamanetin] | inactive | – | 14.9 ± 0.6 | apoptosis induction (in words) (A549 cells): moderate level of apoptosis |
| COc1cccc2c1C(=O)c1c(O)c3c(c(O)c1C2=O)C[C@@](O)(C(=O)CO)C[C@@H]3O[C@H]1C[C@H](N)[C@H](O)[C@H](C)O1 [doxorubicin, reference compound] | – | – | 0.04 | – |
